In brackets after ≈: the same amount, converted by molar mass. Where two headings read alike, the source gives them in different places.
Tests used:
[1] = target: T1, L1 (Stenotrophomonas maltophilia, UniProt P52700); test: IC50 assay, nitrocefin hydrolysis, 10 min preincubation; type: biochemical, S. maltophilia
[2] = target: T2, NDM-1 (Klebsiella pneumoniae, UniProt C7C422); test: Ki determination, slow-binding progress curves with nitrocefin; type: biochemical
Summary of the method: (§1)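 Enzyme was added to nitrocefin in excess, with inhibitor dilutions spanning the variable-rate range: IMP-1 60 pM with 25 μM nitrocefin, VIM-2 39.2 pM with 100 μM, NDM-1 600 pM with 15 μM, L1 308 pM with 50 μM. Buffer was 50 mM HEPES pH 7.2, 50 μg/mL BSA, 0.01% Triton X-100, read at 482 nm and 30 °C for 10 min. Progress curves gave kobs; a linear fit of kobs versus [I] gave k–0 and Kiapp, then Ki.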

[3] = target: T3, IMP-1 (Serratia marcescens, UniProt P52699); test: IC50 assay, nitrocefin hydrolysis, 10 min preincubation; type: biochemical
T3 sequence (P52699 19-246, looked up): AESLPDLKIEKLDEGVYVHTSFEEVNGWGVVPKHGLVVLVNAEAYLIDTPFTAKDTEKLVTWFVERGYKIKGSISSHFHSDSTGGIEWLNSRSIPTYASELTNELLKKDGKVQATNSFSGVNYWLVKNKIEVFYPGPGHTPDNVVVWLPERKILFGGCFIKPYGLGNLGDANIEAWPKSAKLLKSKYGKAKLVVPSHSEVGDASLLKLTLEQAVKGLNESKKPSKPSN

[4] = target: T4, VIM-2 (Escherichia coli, UniProt Q5U7L7); test: Ki determination, slow-binding progress curves with nitrocefin; type: biochemical
Summary of the method: as §1

[5] = target: T3, IMP-1; test: as above; type: biochemical
Summary of the method: as §1

[6] = target: T1, L1; test: as above; type: biochemical, S. maltophilia
Summary of the method: as §1

[7] = target: T4, VIM-2; test: IC50 assay, nitrocefin hydrolysis, 10 min preincubation; type: biochemical
[8] = tested on: MBLs (VIM-2, NDM-1, IMP-1, L1); test: IC50 assay, summary over the MBLs tested; type: biochemical
[9] = target: T2, NDM-1; test: IC50 assay, nitrocefin hydrolysis, 10 min preincubation; type: biochemical
[10] = tested on: K. pneumoniae UWB116 (NDM-1); details: NDM-1-producing K. pneumoniae clinical isolate, cited from earlier work
[11] = tested on: P. aeruginosa UWB78 (VIM-2); test: Meropenem MIC, broth microdilution, clinical strain; type: cell-based; details: in the absence of inhibitor
[12] = tested on: non-MBL-producing K. pneumoniae; details: non-MBL-producing strain; cited from earlier work
[13] = tested on: E. coli MG1655 vector only; test: Meropenem MIC, broth microdilution; type: cell-based; details: Escherichia coli, MG1655, read-out: Meropenem MIC
[14] = tested on: S. maltophilia K279a (L1, L2); test: Meropenem MIC, broth microdilution, clinical strain; type: cell-based; details: Stenotrophomonas maltophilia, read-out: Meropenem MIC
[15] = tested on: E. coli MG1655 IMP-1; test: Meropenem MIC, broth microdilution; type: cell-based; details: Escherichia coli, MG1655, read-out: Meropenem MIC
[16] = tested on: E. coli MG1655 NDM-1; test: Meropenem MIC, broth microdilution; type: cell-based; details: Escherichia coli, MG1655, read-out: Meropenem MIC
[17] = tested on: E. coli MG1655 VIM-1; test: Meropenem MIC, broth microdilution; type: cell-based; details: Escherichia coli, MG1655, read-out: Meropenem MIC
[18] = tested on: C. freundii D571 NDM-1; test: Meropenem MIC, broth microdilution; type: cell-based; details: Citrobacter freundii, D571NDM1, read-out: Meropenem MIC
[19] = tested on: P. putida #UWB24 (VIM-2); test: Meropenem MIC, broth microdilution, clinical strain; type: cell-based; details: in the absence of inhibitor
[20] = tested on: En. aerogenes 15-8358A NDM-1; test: Meropenem MIC, broth microdilution; type: cell-based; details: Klebsiella aerogenes, read-out: Meropenem MIC
[21] = tested on: P. aeruginosa UWB41 (VIM-2); test: Meropenem MIC, broth microdilution, clinical strain; type: cell-based; details: Pseudomonas aeruginosa, read-out: Meropenem MIC
[22] = tested on: non-MBL-producing En. aerogenes; details: non-MBL-producing strain; cited from earlier work
[23] = tested on: non-MBL-producing C. freundii; details: non-MBL-producing strain; cited from earlier work
[24] = tested on: S. maltophilia JKWZP (L1, L2); test: Meropenem MIC, broth microdilution, RND pump knockout strain; type: cell-based; details: Stenotrophomonas maltophilia, read-out: Meropenem MIC
[25] = tested on: K. pneumoniae Ecl8 NDM-1; test: Meropenem MIC, broth microdilution; type: cell-based; details: Klebsiella pneumoniae, ECL8NDM1, read-out: Meropenem MIC

T1 sequence (P52700 34-290): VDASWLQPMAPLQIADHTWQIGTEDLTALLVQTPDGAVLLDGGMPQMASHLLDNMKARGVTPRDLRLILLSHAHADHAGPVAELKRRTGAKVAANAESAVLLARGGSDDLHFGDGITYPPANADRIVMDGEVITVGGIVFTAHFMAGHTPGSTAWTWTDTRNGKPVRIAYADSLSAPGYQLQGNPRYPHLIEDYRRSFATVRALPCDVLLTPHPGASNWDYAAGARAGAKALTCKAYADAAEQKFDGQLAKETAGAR
T2 sequence (C7C422 29-270, looked up, species assumed): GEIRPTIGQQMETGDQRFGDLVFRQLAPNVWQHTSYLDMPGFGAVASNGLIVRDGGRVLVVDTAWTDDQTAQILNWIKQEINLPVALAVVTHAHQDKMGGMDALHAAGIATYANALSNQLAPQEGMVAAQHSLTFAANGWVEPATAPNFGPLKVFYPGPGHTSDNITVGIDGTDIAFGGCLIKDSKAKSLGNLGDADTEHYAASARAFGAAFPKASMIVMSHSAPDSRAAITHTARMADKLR

SMILES: O=C(O)c1cccc(C(O)P(=O)(O)O)n1 (stereo not shown) [3b, 6-[hydroxy(phosphono)methyl]picolinic acid]
- IC50 [1]: 2.05 µM
- Ki [2]: 0.078 ± 0.008 µM
- IC50 [3]: 7.2 µM
- Ki [4]: 0.61 ± 0.04 µM
- Dissociative t1/2 = 2 / k-0 ([4]; VIM-2): 6 min
- Ki [5]: 1.5 ± 0.1 µM
- Ki [6]: 0.4 ± 0.1 µM
- IC50 [7]: 1.9 µM

SMILES: O=C(O)c1cccc(C(N(Cc2ccccc2)C(=O)c2cccs2)P(=O)(O)O)n1 (stereo not shown) [3c, 6-[(N-benzyl-1-thiophen-2-ylformamido)(phosphono)methyl]picolinic acid]
- improved potency compared to 3a ([8]; IC50, against NDM-1, VIM-2 and IMP-1): 1.2–2.8 fold
- IC50 ([8]; read-out: IC50, range, against NDM-1, VIM-2 and IMP-1): 0.306 to 2.91 µM
- IC50 [1]: 1.57 µM
- potency compared to 3a ([1]; IC50, against L1): ~0.9 fold
- Ki [2]: 0.034 ± 0.006 µM
- IC50 [3]: 2.91 µM
- Ki [4]: 0.038 ± 0.009 µM
- IC50 [9]: 0.306 µM
- Ki [5]: 0.4 ± 0.2 µM
- Dissociative t1/2 = 2 / k-0 ([5]; IMP-1): 25 min
- Ki [6]: 0.4 ± 0.1 µM
- IC50 [7]: 0.464 µM

SMILES: N[C@H](CN[C@H](CN[C@@H](CC(=O)O)C(=O)O)C(=O)O)C(=O)O [AMA, aspergillomarasmine A]
- Meropenem MIC ([10]; in the presence of 16 mg/L AMA): 0.25 µg/mL
- Meropenem MIC ([10]; in the presence of 32 mg/L AMA): < 0.125 µg/mL

SMILES: C[C@@H](O)[C@H]1C(=O)N2C(C(=O)O)=C(S[C@@H]3CN[C@H](C(=O)N(C)C)C3)[C@H](C)[C@H]12 [Meropenem]
- Meropenem MIC [11]: 64 mg L^–1
- Meropenem MIC [12]: ≤ 0.25 µg/mL
- MIC [13]: < 0.25 µg/mL
- MIC [14]: 16 µg/mL (≈ 41.7 µM)
- MIC [15]: 16 µg/mL (≈ 41.7 µM)
- MIC [16]: > 256 µg/mL
- MIC [17]: 4 µg/mL (≈ 10.4 µM)
- MIC [18]: 32 µg/mL (≈ 83.4 µM)
- Meropenem MIC [19]: 64 mg L^–1
- MIC [20]: 64 µg/mL (≈ 167 µM)
- MIC [21]: 128 µg/mL (≈ 334 µM)
- Meropenem MIC [22]: 0.06 µg/mL
- Meropenem MIC [23]: 0.06 µg/mL
- MIC [24]: 32 µg/mL (≈ 83.4 µM)
- MIC [25]: > 256 µg/mL

SMILES: O=C(O)c1ccccn1 [compound 1, 2-picolinic acid]
- IC50 [1]: > 100 µM
- IC50 [3]: > 100 µM
- IC50 [9]: > 100 µM
- IC50 [7]: 32.2 µM

SMILES: Cc1cccc(C(=O)O)n1 [compound 2, 6-methylpicolinic acid]
- IC50 [1]: > 100 µM
- IC50 [3]: > 100 µM
- IC50 [9]: > 100 µM
- IC50 [7]: > 100 µM

SMILES: O=P(O)(O)Cc1ccccn1 [compound 4, (pyridin-2-ylmethyl)phosphonic acid]
- IC50 [1]: > 1000 µM
- IC50 [3]: > 100 µM
- IC50 [9]: > 1000 µM
- IC50 [7]: 171 µM

From publication PMC6007964 (Biochemistry, 2018)
